What all share (format): functional, organism-based
Holding throughout (details): time 14-21 day

The test system of experiment [1] is Mycobacterium tuberculosis. The experiment can be described thus: Antimycobacterial activity against isoniazid/ethambutol/rifampin/streptomycin/amikacin/gentamicin/clofazimine/ofloxacin […] MDR/XDR clinical isolate Mycobacterium tuberculosis 7357/1998 assessed as inhibition of mycobacterial growth measured after 14 to 21 days of incubation by Sulas semisynthetic medium based assay. The essentials: (§1)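 Clinical MDR/XDR M. tuberculosis isolates were tested by the Sula's semisynthetic medium micromethod. Compounds in DMSO at 1000 to 0.5 μmol/L, in twofold-type steps. Incubation at 37 °C, read at 14 and 21 days. MIC99 is the lowest concentration inhibiting >99% of growth. Drug resistance or susceptibility of each isolate is to amikacin, clofazimine, gentamicin, ofloxacin, streptomycin and the others listed.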

Experiment [2] concerns Mycobacterium tuberculosis. Briefly: Antimycobacterial activity against isoniazid/ethambutol/rifampin/streptomycin/amikacin/gentamicin/clofazimine/ofloxacin […] MDR/XDR clinical isolate Mycobacterium tuberculosis 234/2005 assessed as inhibition of mycobacterial growth measured after 14 to 21 days of incubation by Sulas semisynthetic medium based assay. Summed up:
as §1

The test system of experiment [3] is Mycobacterium tuberculosis. The experiment can be described thus: Antimycobacterial activity against isoniazid/ethambutol/rifampin/streptomycin/amikacin/gentamicin/clofazimine/ofloxacin […] MDR/XDR clinical isolate Mycobacterium tuberculosis 8666/2010 assessed as inhibition of mycobacterial growth measured after 14 to 21 days of incubation by Sulas semisynthetic medium based assay. The essentials: as §1

For experiment [4], the system named is Mycobacterium tuberculosis. The experiment can be described thus: Antimycobacterial activity against isoniazid/ethambutol/rifampin/streptomycin/amikacin/gentamicin/clofazimine/ofloxacin […] MDR/XDR clinical isolate Mycobacterium tuberculosis PRAHA 4 assessed as inhibition of mycobacterial growth measured after 14 to 21 days of incubation by Sulas semisynthetic medium based assay. Summed up: as §1

The test system of experiment [5] is Mycobacterium tuberculosis. Briefly: Antimycobacterial activity against isoniazid/ethambutol/rifampin/streptomycin/amikacin/gentamicin/clofazimine/ofloxacin […] MDR/XDR clinical isolate Mycobacterium tuberculosis 9449/2007 assessed as inhibition of mycobacterial growth measured after 14 to 21 days of incubation by Sulas semisynthetic medium based assay. Summed up:
as §1

The test system of experiment [6] is Mycobacterium tuberculosis. The experiment can be described thus: Antimycobacterial activity against isoniazid/ethambutol/rifampin/streptomycin/amikacin/gentamicin/clofazimine/ofloxacin […] MDR/XDR clinical isolate Mycobacterium tuberculosis PRAHA 1 assessed as inhibition of mycobacterial growth measured after 14 to 21 days of incubation by Sulas semisynthetic medium based assay. The essentials:
as §1

A word on the MIC99: it is the lowest concentration that inhibits either 99% of growth or 99% of the strains tested, depending on the study. With GENTAMICIN, the MIC99 amounted to 1 µM in experiment [1]; 0.25 µM in experiment [2]; 2 µM in experiment [3]; 0.5 µM in experiment [4]; 1 µM in experiment [5]; 1 µM in experiment [6].
